Measurements: PMC3773367 (Biochemistry, 2010)

Experiments:
[1] = target: K16Q ThArsA; test: Photoaffinity labelling with increasing 8-azido[γ-32P]ATP; type: binding; settings: read-out: apparent Kd
[2] = target: ThArsA; test: as above; type: binding; settings: read-out: apparent Kd
[3] = system: ThArsA; type: biochemical; settings: read-out: Km for ATP
[4] = target: wild-type ArsA (Escherichia coli, UniProt P08690); settings: read-out: Km for ATP
[5] = system: E. coli strain JM109; test: Arsenite resistance assay; type: cell-based, Escherichia coli
[6] = ATPase activity, NADH-coupled assay; type: biochemical, Escherichia coli; settings: for ATPase activity relative to wild type: % of wild-type activity
[7] = Sb; type: binding, Escherichia coli; settings: 10 μM ArsA, 2 mM ATPγS, 2.5 mM MgCl2; Sb(III) per ArsA
In short: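 Purified ArsA buffer-exchanged into 50 mM MOPS-KOH pH 7.5. Incubated 1 h on ice with 2 mM ATPγS, 2.5 mM MgCl2 and a range of potassium antimonyl tartrate concentrations. Unbound metalloid removed on a spin gel-filtration column in the same buffer. Eluate diluted in 2% HNO3 and antimony measured by ICP-MS against an antimony standard. Binding expressed as a function of Sb(III) concentration.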

Chain of wild-type ArsA (P08690 whole entry): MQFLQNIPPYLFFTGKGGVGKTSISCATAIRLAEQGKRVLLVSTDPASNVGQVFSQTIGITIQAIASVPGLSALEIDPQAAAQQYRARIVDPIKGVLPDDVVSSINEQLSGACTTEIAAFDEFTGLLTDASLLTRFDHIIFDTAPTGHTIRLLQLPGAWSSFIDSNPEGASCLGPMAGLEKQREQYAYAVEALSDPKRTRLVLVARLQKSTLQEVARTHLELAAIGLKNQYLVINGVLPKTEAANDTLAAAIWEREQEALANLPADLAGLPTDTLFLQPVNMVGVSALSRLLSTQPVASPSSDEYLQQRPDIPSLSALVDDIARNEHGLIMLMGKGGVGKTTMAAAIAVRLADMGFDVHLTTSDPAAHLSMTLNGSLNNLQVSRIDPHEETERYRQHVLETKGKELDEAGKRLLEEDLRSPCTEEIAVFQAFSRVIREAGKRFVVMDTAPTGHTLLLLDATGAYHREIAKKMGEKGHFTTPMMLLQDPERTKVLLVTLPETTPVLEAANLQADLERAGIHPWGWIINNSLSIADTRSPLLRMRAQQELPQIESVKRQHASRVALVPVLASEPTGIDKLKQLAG

[N-]=[N+]=Nc1nc2c(N)ncnc2n1[C@@H]1O[C@H](COP(=O)(O)OP(=O)(O)OP(=O)(O)O)[C@@H](O)[C@H]1O [8-azido[γ-32P]ATP, 8-azidoadenosine 5'-[γ-32P]triphosphate]
Kd [1]: 55 µM
Kd [2]: 50 µM

Nc1ncnc2c1ncn2[C@@H]1O[C@H](COP(=O)(O)OP(=O)(O)OP(=O)(O)O)[C@@H](O)[C@H]1O [ATP, adenosine 5'-triphosphate]
Km [3]: 170 µM
Km [4]: 170 µM

O=[As][O-].[Na+] [sodium arsenite]
sodium arsenite concentration in which cells could grow ([5]; cells expressing wild-type arsA and arsB genes): 5 mM
sodium arsenite concentration at which cells were sensitive ([5]; cells without an ars operon): 1 mM

B1: K16Q ArsA: ArsA with signature Lys16 (A1 half) changed to glutamine (protein, UniProt P08690 1-583, looked up, variant K16Q)
Arsenical pump-driving ATPase: MQFLQNIPPYLFFTGQGGVGKTSISCATAIRLAEQGKRVLLVSTDPASNVGQVFSQTIGITIQAIASVPGLSALEIDPQAAAQQYRARIVDPIKGVLPDDVVSSINEQLSGACTTEIAAFDEFTGLLTDASLLTRFDHIIFDTAPTGHTIRLLQLPGAWSSFIDSNPEGASCLGPMAGLEKQREQYAYAVEALSDPKRTRLVLVARLQKSTLQEVARTHLELAAIGLKNQYLVINGVLPKTEAANDTLAAAIWEREQEALANLPADLAGLPTDTLFLQPVNMVGVSALSRLLSTQPVASPSSDEYLQQRPDIPSLSALVDDIARNEHGLIMLMGKGGVGKTTMAAAIAVRLADMGFDVHLTTSDPAAHLSMTLNGSLNNLQVSRIDPHEETERYRQHVLETKGKELDEAGKRLLEEDLRSPCTEEIAVFQAFSRVIREAGKRFVVMDTAPTGHTLLLLDATGAYHREIAKKMGEKGHFTTPMMLLQDPERTKVLLVTLPETTPVLEAANLQADLERAGIHPWGWIINNSLSIADTRSPLLRMRAQQELPQIESVKRQHASRVALVPVLASEPTGIDKLKQLAG
ATPase activity relative to wild type [6]: 70%
ATPase activity relative to wild type ([6]; listed as K16Q): approximately 70%
EC50 ([6]; read-out: concentration of antimonite [Sb(III)] required for half-maximal activation): 20 µM
reduction in the affinity of ATP ([6]; versus wild type): 3 fold

B2: K335Q ArsA: ArsA with signature Lys335 (A2 half) changed to glutamine (protein, UniProt P08690 1-583, looked up, variant K335Q)
Arsenical pump-driving ATPase: MQFLQNIPPYLFFTGKGGVGKTSISCATAIRLAEQGKRVLLVSTDPASNVGQVFSQTIGITIQAIASVPGLSALEIDPQAAAQQYRARIVDPIKGVLPDDVVSSINEQLSGACTTEIAAFDEFTGLLTDASLLTRFDHIIFDTAPTGHTIRLLQLPGAWSSFIDSNPEGASCLGPMAGLEKQREQYAYAVEALSDPKRTRLVLVARLQKSTLQEVARTHLELAAIGLKNQYLVINGVLPKTEAANDTLAAAIWEREQEALANLPADLAGLPTDTLFLQPVNMVGVSALSRLLSTQPVASPSSDEYLQQRPDIPSLSALVDDIARNEHGLIMLMGQGGVGKTTMAAAIAVRLADMGFDVHLTTSDPAAHLSMTLNGSLNNLQVSRIDPHEETERYRQHVLETKGKELDEAGKRLLEEDLRSPCTEEIAVFQAFSRVIREAGKRFVVMDTAPTGHTLLLLDATGAYHREIAKKMGEKGHFTTPMMLLQDPERTKVLLVTLPETTPVLEAANLQADLERAGIHPWGWIINNSLSIADTRSPLLRMRAQQELPQIESVKRQHASRVALVPVLASEPTGIDKLKQLAG
ATPase activity (in words) ([6]; purified protein): inactive

B3: C113A/C422A: ArsA derivative lacking the Sb(III)-binding residues Cys113 and Cys422 (protein, UniProt P08690 1-583, looked up, variant C113A C422A)
Arsenical pump-driving ATPase: MQFLQNIPPYLFFTGKGGVGKTSISCATAIRLAEQGKRVLLVSTDPASNVGQVFSQTIGITIQAIASVPGLSALEIDPQAAAQQYRARIVDPIKGVLPDDVVSSINEQLSGAATTEIAAFDEFTGLLTDASLLTRFDHIIFDTAPTGHTIRLLQLPGAWSSFIDSNPEGASCLGPMAGLEKQREQYAYAVEALSDPKRTRLVLVARLQKSTLQEVARTHLELAAIGLKNQYLVINGVLPKTEAANDTLAAAIWEREQEALANLPADLAGLPTDTLFLQPVNMVGVSALSRLLSTQPVASPSSDEYLQQRPDIPSLSALVDDIARNEHGLIMLMGKGGVGKTTMAAAIAVRLADMGFDVHLTTSDPAAHLSMTLNGSLNNLQVSRIDPHEETERYRQHVLETKGKELDEAGKRLLEEDLRSPATEEIAVFQAFSRVIREAGKRFVVMDTAPTGHTLLLLDATGAYHREIAKKMGEKGHFTTPMMLLQDPERTKVLLVTLPETTPVLEAANLQADLERAGIHPWGWIINNSLSIADTRSPLLRMRAQQELPQIESVKRQHASRVALVPVLASEPTGIDKLKQLAG
stoichiometry of Sb(III) binding [7]: only background levels
